In the library only some 3.7% were active in any assay of this set; here they are far more common.
hERG rescue = hERG (human) protection from proarrhythmic block; Q12809; CHO-hERG, FluxOR thallium flux, dofetilide IC70 present; activation (rescue from dofetilide block), less the hit threshold, % at 10 µM; 310,000 compounds, 0.51% hits;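 active = activation above the mean of controls blocked by dofetilide plus 5 SD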;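 also: thallium influx through hERG after potassium depolarization seen as dye fluorescence rise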
KCNQ1 block = human KCNQ1 channel inhibition; P51787; CHO-K1 KCNQ1, FluxOR thallium flux fluorescence; active compounds read high; B-score at 10 µM; 310,000 compounds, 1.3% hits;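 active = compounds whose thallium flux B-score, printed positive for inhibition, exceeds three library SD while starting fluorescence stays within three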;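 also: channel opened by potassium depolarization with thallium stimulus after 20 min compound exposure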
Target sequence (P51787 whole entry, looked up): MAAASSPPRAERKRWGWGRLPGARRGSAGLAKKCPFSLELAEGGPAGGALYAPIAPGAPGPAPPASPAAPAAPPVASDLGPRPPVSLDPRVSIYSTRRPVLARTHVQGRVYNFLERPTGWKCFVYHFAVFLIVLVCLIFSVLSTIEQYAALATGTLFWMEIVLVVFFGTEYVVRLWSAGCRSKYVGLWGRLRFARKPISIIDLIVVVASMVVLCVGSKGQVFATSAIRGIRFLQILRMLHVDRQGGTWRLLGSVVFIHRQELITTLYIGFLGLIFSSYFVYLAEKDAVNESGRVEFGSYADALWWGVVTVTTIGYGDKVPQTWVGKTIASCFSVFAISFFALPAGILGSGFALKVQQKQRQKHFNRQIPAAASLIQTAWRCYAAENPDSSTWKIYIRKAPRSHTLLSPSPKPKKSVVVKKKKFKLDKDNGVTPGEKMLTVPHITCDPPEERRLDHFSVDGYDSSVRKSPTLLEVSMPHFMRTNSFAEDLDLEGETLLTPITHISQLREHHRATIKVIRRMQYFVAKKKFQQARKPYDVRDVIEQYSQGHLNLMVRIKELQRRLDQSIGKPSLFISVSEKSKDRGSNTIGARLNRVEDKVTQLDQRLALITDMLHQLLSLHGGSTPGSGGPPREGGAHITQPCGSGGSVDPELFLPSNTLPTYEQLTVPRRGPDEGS
KCNQ1 act = potentiates or activates the human KCNQ1 potassium channel | P51787 | 310,000 compounds, 0.35% hits | B-score at 10 µM | CHO-K1 KCNQ1, thallium flux FluxOR fluorescence; active compounds read high;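 active = fluorescence ratio B-score, a plate-corrected score, at least three library SD, with initial intensity B-score within 5 SD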
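Assay system: CHO-K1 cells stably expressing KCNQ1; Medium: assay buffer with matched DMSO; Also added: K+/Tl+ depolarizing stimulus; Dosing: single dose; Timing: dye 90 min, compound 20 min, room temperature; Measured by: kinetic FluxOR thallium fluorescence, 10-s 1-Hz baseline, 110-s post-stimulus read; Read-out: peak-minus-minimum fluorescence over initial fluorescence, negative-control normalized, B-scored.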
KCNK3 inh = human KCNK3 channel inhibition, primary screen | B-score at 10 µM | 340,000 compounds, 0.84% hits | CHO-KCNK3 thallium flux, FluxOR fluorescence; active compounds read low | AID 602410;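 active = B-score under library mean minus 4 SD, starting fluorescence ratio at most library mean plus 5 SD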;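 also: more negative B-score means stronger inhibition of thallium flux through KCNK3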
Kir21 block = Kir2.1 (mouse) channel inhibition | HEK293-Kir2.1, FluxOR thallium flux fluorescence; active compounds read low | B-score at 10 µM | 310,000 compounds, 0.85% hits | AID 1672;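 active = fluorescence ratio B-score at or below minus 3 SD of library scores, with starting-brightness B-score within 2 SD, cut at about -4.2 in these data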;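 also: channel flux triggered by added potassium and thallium sulfate stimulus; B-score of peak minus minimum fluorescence over baseline after thallium stimulus; more negative B-score means stronger Kir2.1 block with less thallium influx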
KCNK9 block = inhibitors of human KCNK9 two-pore domain potassium channel. Q9NPC2. AID 488922. 310,000 compounds, 1.2% hits. B-score at 10 µM. HEK293 KCNK9, FluxOR thallium flux fluorescence; active compounds read low;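 active = ratio B-score over 3 SD below the library mean, with starting fluorescence within 5 SD of its mean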;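 also: negative B-score means less thallium flux so channel inhibition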
A number is an active result; i = inactive; nt = not tested or not shown.

SMILES | hERG rescue | KCNQ1 block | KCNQ1 act | KCNK3 inh | Kir21 block | KCNK9 block
COc1ccc(CCC(=O)NCCOc2ccc(C)cc2)cc1 | i | i | 11 | i | i | i
c1ccc(-c2csc(N3CCN(c4ccccn4)CC3)n2)cc1 | i | i | i | i | i | -6.7
Cc1ccc(C(=O)Nc2nc(-c3ccccc3)c(-c3ccccc3)o2)cc1 | i | i | 40 | i | i | i
COc1ccc(N2N=NN(C(C)C)C2=C(Cl)c2nnnn2-c2ccc(OC)cc2)cc1 | nt | nt | nt | i | nt | nt
COC(=O)c1cccc(CSc2nnc(-c3ccco3)n2-c2ccccc2)c1 | i | i | i | i | -6.77 | i
Cc1ccc(NC(=O)C(C)OC(=O)/C=C/c2ccccc2)cc1S(=O)(=O)N1CCOCC1 (stereo unspecified) | i | i | i | i | i | i
O=C(Nc1cccc2c1C(=O)NC2=O)c1cccnc1Cl | 6.1 | i | i | i | i | i
O=C(C1CC=CCC1)N1CCN(S(=O)(=O)c2ccc(F)cc2)CC1 (stereo unspecified) | nt | nt | nt | i | nt | nt
CC1Cc2ccccc2N1S(=O)(=O)c1cccc(C(=O)NCc2ccccn2)c1 (stereo unspecified) | nt | nt | nt | i | nt | nt
N#CC1=C(N)Oc2ccc3ccc(O)cc3c2C1c1ccsc1 (stereo unspecified) | i | i | i | i | -5 | i
Fc1cccc(/C=N/Nc2ccc3ccccc3n2)c1 | 10 | i | 58 | i | i | i
CN(Cc1ccccc1F)c1nc(-c2cccs2)nc2ccccc12 | i | 6 | i | i | i | -8
O=C(Nc1ccccc1Cl)c1cccc(NC(=O)C2CCCC2)c1 | i | i | i | i | i | -6.9
CCc1cc(/C(Cc2ccccn2)=N\O)c(O)cc1O | i | i | i | i | -5.6 | i
COc1ccc(OC)c(-c2csc(NC(=O)CSc3ccc([N+](=O)[O-])cc3)n2)c1 | i | 7 | i | i | i | i
COc1ccc(C(=O)CSc2nc3ccccc3n2CC(=O)c2ccccc2)cc1 | i | i | i | i | i | i
Cc1ccc(-n2cc(CN3CCC(CO)(Cc4cccc(C(F)(F)F)c4)CC3)cn2)cc1 | i | i | i | i | i | i
O=C(CNCc1ccccc1)Nc1ccc(Oc2ccccc2)cc1 | i | i | i | i | -9.53 | i
COc1ccc(C2=NS(=O)(=O)N(C)C(C(=O)N3CCOCC3)=C2)cc1OC | i | i | i | i | i | i
Cc1csc(NC(=O)c2ccc(OCC3CCCO3)cc2)n1 (stereo unspecified) | i | i | i | i | i | i
COc1ccc(/C=C/C(=O)N2c3ccccc3Sc3ccc(C(F)(F)F)cc32)cc1 | i | i | i | i | i | -7.26
CCN(c1ccccc1)S(=O)(=O)c1cccc(C(=O)NCc2ccccn2)c1 | i | i | i | i | i | i
COCCn1c(=S)[nH]c2sc3c(c2c1=O)CCCC3 | 16.7 | i | 30 | i | i | i
Cc1ccc(-n2c(=O)c3c4c(sc3n3c(=S)[nH]nc23)CCC4)cc1 | i | i | i | i | i | i
Cc1cccc(Cn2c(Cc3ccccc3)nc3ccccc32)c1 | i | i | i | i | -11 | i
SMILES | hERG rescue | KCNQ1 block | KCNQ1 act | KCNK3 inh | Kir21 block | KCNK9 block
CN(NS(=O)(=O)c1ccccc1)c1nc2ccccc2nc1C(F)(F)F | i | i | i | i | i | i
O=C(NCC(c1ccc(F)cc1)N1CCOCC1)c1ccco1 (stereo unspecified) | i | i | i | i | i | i
Cc1ccc(SCC(=O)c2cc(C)c(O)c(C)c2)cc1 | i | i | i | i | i | i
Cc1cc([N+](=O)[O-])nn1CCCC(=O)Nc1cc(Oc2ccc(F)cc2)cc([N+](=O)[O-])c1 | i | i | i | i | i | i
O=C(Nc1nc(-c2cc(F)ccc2F)cs1)C1=NN(c2ccccc2)C(=O)CC1 | i | i | i | i | i | i
CC(C)c1nnc(NC(=O)CS(=O)(=O)c2ccccc2)s1 | i | i | i | i | i | i
CCCn1c(=N)n(CC(O)c2ccco2)c2ccccc21 (stereo unspecified) | i | i | i | i | i | i
C=CCN(CC=C)C(=S)NC(=O)/C=C/c1ccc(C)cc1 | i | i | i | i | i | i
CS(=O)(=O)N(CC(=O)NC1CCCC1)C1CCCCC1 | 6.5 | i | i | i | i | i
COc1cc(C(=O)NCC(=O)OC(C)C(=O)Nc2ncc(Cl)cc2Cl)cc(OC)c1OC (stereo unspecified) | i | i | i | i | i | i
CCOC(=O)C1(Cc2ccccc2)CCN(Cc2cn[nH]c2-c2ccccc2)CC1 | i | i | i | i | -4.84 | i
C=C(C)CNC(=S)NN=C1c2ccccc2-c2ccccc21 | 22 | i | i | i | i | i
O=C(CSCc1c(F)cccc1Cl)NCCSCc1ccco1 | i | i | i | i | i | i
COc1cccc(-c2cc(C(F)(F)F)n3ncc(C(=O)O)c3n2)c1 | i | i | i | i | i | i
CC1(C)Oc2ccc3ccc(=O)oc3c2/C(=C/NNC(N)=S)C1=O | i | i | i | i | i | i
CCCN(CCC)C(=O)CC(c1ccccc1)c1ccc(C)cc1O (stereo unspecified) | i | i | i | i | i | i
CC(Cc1ccccc1)NC(=S)CN1CCCC1=S (stereo unspecified) | i | i | i | i | -4.59 | i
Cc1nnc(NC(=O)C2CCN(S(=O)(=O)c3cc([N+](=O)[O-])ccc3Cl)CC2)o1 | nt | nt | nt | i | nt | nt
CCC/C=C(\CCC)C(NC(=O)c1ccc(C(=O)OC)cc1)c1ccc(C(=O)OC)cc1 (stereo unspecified) | i | 6 | i | nt | i | i
O=C(OCC(=O)N1CCN(c2ccccc2)CC1)c1cnc(Cl)c(Cl)c1 | 9.4 | i | i | nt | i | i
O=C(COC(=O)Cc1c(Cl)cccc1Cl)Nc1ccc2[nH]c(=O)[nH]c2c1 | i | i | i | i | i | i
CC(C)[C@H](NS(=O)(=O)c1ccccc1)C(=O)OCC(=O)Nc1cccc(S(N)(=O)=O)c1 | nt | nt | nt | i | nt | nt
CC[n+]1ccccc1/C=C/c1ccc(N(C)C)cc1 | i | 8 | i | i | i | i
COc1ccc(C2=NN(c3ccc(C=O)cc3)C(c3ccccc3)C2)cc1 (stereo unspecified) | i | 6 | i | nt | i | i
Cc1ccc(COC(=O)c2cccc(S(=O)(=O)N3CCCCC3)c2)cc1 | nt | nt | nt | -11 | nt | nt
COc1ccccc1N1CCN(CC(=O)Nc2ccccc2C(=O)NCCc2ccccc2)CC1 | nt | nt | nt | i | nt | nt
COc1cccc2sc(Nc3nnc(-c4ccc(F)cc4)o3)nc12 | 46 | i | 94 | i | i | i
O=C(O)c1ccc(COc2ccccc2Cl)cc1 | i | i | i | i | i | i
O=C(COC(=O)C1CC2CCCC(C1)C2=O)NNC(=O)c1ccc([N+](=O)[O-])cc1 (stereo unspecified) | i | i | i | i | i | i
CC(C)C[C@@H](CN=[N+]=[N-])N1CCN(Cc2ccccc2)CCC1=O | i | i | i | i | i | i

Bioassay records from PubChem BioAssay.
